# Source: PubChem
# Hits are enriched below; roughly 1.5% of the tested compounds scored in any of these assays.
# TCR CD3 inh – inhibitors of human TCR-CD3 interaction; TAMRA-labeled TCR probe fluorescence, biochemical; inhibition, % at 9.4 µM; 360,000 tested, 0.37% active; AID 651800;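 note: recombinant mutant TCR 2C K166C tagged with TAMRA read by polarization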
# mABHD4 FP – inhibits mouse alpha/beta hydrolase domain 4; purified mABHD4, FP-Rh probe fluorescence polarization; 370,000 tested, 0.54% active; inhibition, % at 8.92 µM; Q8VD66;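 active = inhibition exceeding the mean over every tested compound plus 3 SD, cut at about 30% in these data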
#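 Assay system: wild-type mouse ABHD4 protein; compound: single nominal dose of 8.92 µM, 0.89% DMSO final; schedule: 45 min + 60 min at 25 °C; measured by: FP readout, ex 525 nm / em 598 nm; evaluation: % inhibition of FP-Rh probe binding versus controls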
# SIAE inh – blocks human sialic acid acetylesterase. SIAE FP-Rh probe binding, fluorescence polarization. Q9HAT2. inhibition, % at 9.66 µM. 370,000 tested, 0.69% active;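 active = inhibition above a cutoff: mean of compounds within the control limits plus 3 SD of those, cut at about 17% in these data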
# DAGLB inh – blocks human DAGLB lipase activity. Q8NCG7. HEK293T DAGLB membrane lysate, EnzChek fluorogenic substrate. inhibition, % at 5.17 µM. 340,000 tested, 0.059% active. AID 504411; in the data active = inhibition above about 34%
# HTRA1 inh – inhibitors of human serine peptidase HTRA1. Q92743. recombinant HTRA1, FP-rhodamine activity-based probe, fluorescence polarization. 340,000 tested, 0.5% active. inhibition, % at 5.96 µM; in the data active = inhibition above about 36%
# Target sequence (Q92743 whole entry, looked up): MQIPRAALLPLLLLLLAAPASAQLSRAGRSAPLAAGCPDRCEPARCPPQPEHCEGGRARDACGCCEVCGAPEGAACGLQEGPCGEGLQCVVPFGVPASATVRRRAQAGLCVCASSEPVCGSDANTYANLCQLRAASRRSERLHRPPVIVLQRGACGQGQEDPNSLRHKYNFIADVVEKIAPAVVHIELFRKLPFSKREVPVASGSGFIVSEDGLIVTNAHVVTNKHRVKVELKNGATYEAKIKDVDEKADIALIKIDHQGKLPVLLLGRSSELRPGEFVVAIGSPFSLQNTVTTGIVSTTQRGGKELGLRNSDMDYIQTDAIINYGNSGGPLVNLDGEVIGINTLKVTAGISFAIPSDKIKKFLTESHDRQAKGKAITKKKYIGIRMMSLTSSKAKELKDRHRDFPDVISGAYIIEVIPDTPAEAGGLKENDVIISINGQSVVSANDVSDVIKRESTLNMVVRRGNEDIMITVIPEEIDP
# BSA TAMRA ctr – interferes with TAMRA-BSA probe, flagging TCR-CD3 hits. shares compounds with TCR CD3 inh. TAMRA-labeled BSA probe fluorescence counterscreen. inhibition, % at 9.4 µM. 1,200 tested, 10% active. AID 652035; in the data active = inhibition above about 23%
# TCR-CD3 inh conf – TCR-CD3 interaction inhibition, confirmation; shares compounds with TCR CD3 inh; TAMRA-labeled TCR probe fluorescence binding assay; inhibition, % at 9.4 µM; 1,200 tested, 48% active
# Hits are given with their value; n = inactive; x = no result given. Cut-off read from the data, not from the text of the source, unless noted: active = inhibition above about 19%; inactive = the rest.
SMILES,TCR CD3 inh,mABHD4 FP,SIAE inh,DAGLB inh,HTRA1 inh,BSA TAMRA ctr,TCR-CD3 inh conf
COc1cc(OC)c(N(C)S(=O)(=O)c2cccc(C(=O)OCC(=O)c3c[nH]c4ccccc34)c2)cc1Cl,38.4,n,n,n,n,n,n
CN1C(=O)C(C(=O)Nc2ccccc2F)c2ccccc21 (configuration not stated),19.2,n,n,n,n,n,n
CC1(C)c2ccccc2N2CCC(=O)NC21/C=C/c1ccco1 (configuration not stated),19.1,n,n,n,n,n,n
O=C1CCCC(O)=C1N=Nc1ccc2c(c1)OCO2,n,n,n,n,n,x,x
COC(=O)C1=C(C)N(Cc2ccccc2C(F)(F)F)C(=NCC2CC2)NC1CCc1ccccc1 (configuration not stated),n,n,n,x,x,x,x
CCC(C)CNC(=O)c1oc(=O)c2ccccc2c1-c1ccc(C)cc1 (configuration not stated),x,n,n,x,x,x,x
Cc1ccc(NC(=O)CN(C)C(=O)c2cccc(-n3cccc3)c2)cc1,22,n,n,n,n,n,n
CNC(=S)NNC(=O)c1cccn(Cc2cccc(C(F)(F)F)c2)c1=O,25.9,n,n,n,n,n,24.5
CC(=O)c1ccc(NC(=O)c2cc(Cl)nc3ccccc23)cc1,62.0,n,n,n,n,n,n
Cc1ccc(NC(=O)C(OC(=O)c2ccc(NC(N)=O)cc2)c2ccccc2)cc1Cl (configuration not stated),46,n,n,n,n,n,32
Cc1ccc(NC(=S)Nc2ccc(C(C)C)cc2)cc1S(=O)(=O)N1CCCCCC1,22,n,n,n,n,n,n
COC(=O)[C@]12C[C@H](CC(=O)NCC34CC5CC(CC(C5)C3)C4)C(=O)N(CCC3=CCCCC3)C1=C[C@H](COCc1ccccc1)O[C@@H]2C,n,n,n,x,x,x,x
COc1ccc(N2CCN(CCCNC(=O)CCc3cccc(F)c3)CC2)cc1,x,n,n,x,x,x,x
COc1ccccc1OC(=O)c1ccc2nsnc2c1,20.6,n,n,n,n,n,n
COc1ccccc1C(=O)NNC(=S)NC(=O)c1cccs1,n,n,n,n,n,x,x
COc1cc(OC)cc(C(=O)NNC(=O)c2cc3ccccc3cc2O)c1,25.9,n,n,n,n,n,n
CNC(=S)NNC(=O)c1cccn(Cc2ccc(Cl)cc2Cl)c1=O,27.1,n,n,x,x,n,25.8
CCOC(=O)C(CC)/C(C)=N\NC(=O)c1ccccc1O (configuration not stated),34.8,n,n,n,n,n,38.1
Cn1c(=O)c(=O)n(C)c2cc(S(=O)(=O)N3CCN(c4ccccc4Cl)CC3)ccc21,x,n,n,x,x,x,x
O=C(CSc1ccccc1)NNC(=O)c1ccccc1O,19.2,n,n,n,n,n,25.9
CCN(CC)C(=O)c1ccc(-c2nnc(Nc3ccc(C(=O)N(C)C)cc3)c3ccccc23)cc1,n,n,n,n,n,x,x
Cc1ccc(-n2c(C)cc(=O)cc2C)c(C)c1,n,n,n,n,n,x,x
CCOC(=O)CC[C@@H]1CC[C@]2(CCCN(S(=O)(=O)C3CCCCC3)C2)O1,x,n,n,x,x,x,x
Cc1ccc[n+](-c2[nH]c(=O)sc2/C=N/NC(=O)c2ccccc2[O-])c1,19.2,n,n,n,n,n,n
COc1ccc(NS(=O)(=O)c2cccc(C(=O)NNC(=O)c3ccccc3O)c2)cc1,27.6,n,n,n,n,n,n
O=C(NC(NC(=S)Nc1cccc(Cl)c1)C(Cl)(Cl)Cl)OCc1ccccc1 (configuration not stated),24.1,n,n,n,n,n,n
O=C(NCc1ccccc1)[C@@H]1CCCN1C(=O)[C@H]1CCCN1C(=O)c1cccs1,n,n,n,x,x,x,x
O=[N+]([O-])c1ccc(N/N=C/c2cccnc2)cc1,n,n,n,n,n,x,x
